The series in a line: Toxicity liver stage against HepG2, at 10uM. The series is classed as cell-based. Also on record: test concentration 10 uM, cell line HepG2-A16-CD81EGFP. Particulars: human, HepG2-A16-CD81EGFP cells; read-out: INHIBITION
An outline of the steps:
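Uninfected HepG2-A16-CD81EGFP cells, 3 × 10^3 per well, 1536-well, plated on prespotted compound at 10 μM final, parasite-free screening media added to match infected plates; puromycin 10 μM positive, DMSO 0.5% negative; run in parallel with 48 h PbLuc assay at 37 °C, 5% CO2; viability by CellTiter-Glo luminescence, normalized to controls.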

Results on 96 compounds are retold here after ChEMBL document CHEMBL4513216, “Probing the Open Global Health Chemical Diversity Library for Multistage-Active Starting Points for Next-Generation Antimalarials” (ACS Infect Dis, 2020).

Turning to `CC(C)n1ccnc1C1CCN(C(=O)c2ccccc2N(C)C)CC1`, the cytotoxicity at 10 µM was 4.67%.

As for `COc1cccc(C2SCC(=O)Nc3ccsc32)c1` (stereo unspecified), the cytotoxicity at 10 µM amounted to 2.77%.

For the compound `Cc1ccc(-c2nnc(CNCCn3cccn3)o2)cc1`, the cytotoxicity at 10 µM was -26.1%.

With `O=C(NCc1cc2ccccc2[nH]1)C1CCCN(C(=O)N2CCCC2)C1` (stereo unspecified), the cytotoxicity at 10 µM was 6.81%.

Take `CCC(C)(N)c1nc(=O)c(C(C)C)c(C)[nH]1` (stereo unspecified): the cytotoxicity at 10 µM is -6.17%.

In the case of `CCC(NC(=O)CNC(=O)OC)c1cc(F)ccc1F` (stereo unspecified), the cytotoxicity at 10 µM is -5.03%.

Turning to `Cc1nc(C2CCCN2Cc2nnc(C3CC3)o2)no1` (stereo unspecified), the cytotoxicity at 10 µM is -5.97%.

For the compound `O=C(NCc1ccccc1CN1CCCC1)Nc1nncs1`, the cytotoxicity at 10 µM was determined as 6.13%.

For the compound `COc1ccc2[nH]cc(C(=O)CNc3nc(C)cs3)c2c1`, the cytotoxicity at 10 µM came to 6.04%.

For `O=C(CN1CCN(C(=O)c2sccc2C2CC2)CC1)NC1CC1`, the cytotoxicity at 10 µM is -3.75%.

As for `CN(C)C(=O)N1CCN(C(=O)c2ccccc2)CC2(CNC(=O)C2)C1` (stereo unspecified), the cytotoxicity at 10 µM was determined as 7.19%.

Consider `Cc1ccc(C(=O)N2CCN(C(=O)NC(C)Cn3ccnc3)CC2)o1` (stereo unspecified), for which the cytotoxicity at 10 µM was -1.47%.

`CC(=O)N1CCN(c2cc(C3CN(C)CCO3)nc(C)n2)CC1` (stereo unspecified): the cytotoxicity at 10 µM turned out to be 1.05%.

In the case of `Cc1noc(C)c1-c1n[nH]c2c1CN(S(=O)(=O)c1cccnc1)CC2`, the cytotoxicity at 10 µM is -11%.

With `COc1cccc(C(O)Cn2ncc3ncccc3c2=O)c1` (stereo unspecified), the cytotoxicity at 10 µM was -2.45%.

Turning to `Cc1sc(NC(=O)CN(C)CCOc2cccc(F)c2)c(C)c1C`, the cytotoxicity at 10 µM came out at 4.21%.

For the compound `CNC(=O)[C@H]1C[C@@H]2CN(S(=O)(=O)c3ccc(C)c(F)c3)C[C@@H]2N1C`, the cytotoxicity at 10 µM is -3.03%.

Consider `CNc1ncccc1C(=O)N1CCCC2(C1)C(=O)N(C)c1ccccc12` (stereo unspecified), for which the cytotoxicity at 10 µM was -5.27%.

Turning to `CCN1C(=O)CCCC12CCCN(C(=O)c1cnccn1)C2` (stereo unspecified), the cytotoxicity at 10 µM was determined as 2.63%.

`O=C(N1CCOCC1CO)C1(c2cccs2)CCCC1` (stereo unspecified): the cytotoxicity at 10 µM was 0.161%.

In the case of `COCCNC(=O)NCCc1cccc(OC)c1O`, the cytotoxicity at 10 µM is 9.31%.

For `CCc1c(C)[nH]c(C(C)(N)CC)nc1=O` (stereo unspecified), the cytotoxicity at 10 µM is -4.04%.

In the case of `Cc1nn(CC(=O)N2CCN(Cc3cnn(C)c3C)CC2)cc1Cl`, the cytotoxicity at 10 µM was -3.22%.

Consider `Cn1ccc(C(=O)N2CCN(Cc3ccccc3F)CC2)cc1=O`, for which the cytotoxicity at 10 µM is -1.44%.

Regarding `CCc1nc(NCC2CCCN(C(=O)C3CC3)C2)c2cnn(C)c2n1` (stereo unspecified), the cytotoxicity at 10 µM came to 1.14%.

On to `CN1CCN(C2CCN(Cc3nc(-c4ccoc4)no3)CC2)C1=O`, for which the cytotoxicity at 10 µM is -2.83%.

Take `Cc1cnn(Cc2ccc(NC(=O)N3CCCC3)cc2)c1`: the cytotoxicity at 10 µM came to 1.18%.

Consider `CC(c1ccon1)N(C)S(=O)(=O)NCc1ccccc1` (stereo unspecified), for which the cytotoxicity at 10 µM is -0.174%.

Take `CCOc1cc(NC(=O)N2CCC(c3nnc[nH]3)CC2)ccc1C`: the cytotoxicity at 10 µM was 14.5%.

Consider `Cn1cnnc1C1CCCN(C(=O)NCCn2ccnc2)C1` (stereo unspecified), for which the cytotoxicity at 10 µM was -2.74%.

In the case of `CCN(C)C[C@@H]1CN(S(=O)(=O)c2cccc(C#N)c2)C[C@@H]1CO`, the cytotoxicity at 10 µM stood at 5.45%.

In the case of `O=C1O[C@@H]2CN(S(=O)(=O)N3CCCC3)C[C@@H]2N1CCc1cccc(Cl)c1`, the cytotoxicity at 10 µM was -2.9%.

Consider `Cc1cc(N(C)CC2COc3ccccc3O2)nc(C)n1` (stereo unspecified), for which the cytotoxicity at 10 µM amounted to 38.7%.

Turning to `CCc1nnc2n1CCN(C(=O)CN(CC)CC)C2`, the cytotoxicity at 10 µM was -3.14%.

Turning to `Cc1nc(COC[C@H]2CC[C@H]3NCC[C@H]3O2)cs1`, the cytotoxicity at 10 µM was -5.64%.

As for `CSc1ccccc1CN1CCn2nc(CNC(C)=O)cc2C1`, the cytotoxicity at 10 µM was -17%.

As to `Cc1nc(N2CCOCC2)nc2c1CCN(C(=O)C1(C#N)CC1)CC2`, the cytotoxicity at 10 µM is -117%.

With `CC(=O)Nc1ncc(S(=O)(=O)N2CCCC(C)C2)s1` (stereo unspecified), the cytotoxicity at 10 µM was determined as 2.28%.

With `CN(C)[C@@H]1CN(Cc2ccoc2)C[C@@H]2CCCO[C@@H]21`, the cytotoxicity at 10 µM came out at 1.93%.

On to `COC(=O)c1ccc(C2SCC(=O)Nc3ccsc32)cc1` (stereo unspecified), for which the cytotoxicity at 10 µM is -6.79%.

For the compound `Cc1ccc(Cn2nc(C)c3c(C(=O)O)c(Cl)c(C4CC4)nc32)cc1`, the cytotoxicity at 10 µM was found to be 6.75%.

As to `O=C1CC(N(C(=O)c2ccccc2Br)C2CC2)C(=O)N1` (stereo unspecified), the cytotoxicity at 10 µM amounted to 10.3%.

For `COc1ccc(Cl)cc1CS(=O)(=O)Cc1nc(C)no1`, the cytotoxicity at 10 µM was -2.53%.

As to `CCOc1ccc(C2c3c(N)nc(SC)nc3N=C3COC(=O)C32)cc1` (stereo unspecified), the cytotoxicity at 10 µM came to 30%.

`Cc1ccc2c(c1)OCCCC2NCc1nnc2n1CCCCC2` (stereo unspecified): the cytotoxicity at 10 µM is -7.89%.

As for `CC(C)(C)c1ccc(S(=O)(=O)CCNC(=O)c2cnccn2)cc1`, the cytotoxicity at 10 µM was 4.92%.

Take `CCC(CO)N(Cc1ccncc1)Cc1c[nH]nc1-c1ccc(F)cc1` (stereo unspecified): the cytotoxicity at 10 µM is -5.5%.

Regarding `Cc1cccc(-n2ncc3c2CCCC3NCc2cccc(O)c2)c1C` (stereo unspecified), the cytotoxicity at 10 µM came out at 3.11%.

Take `COCC1c2c(cnn2C)CCN1C(=O)c1cc(C)on1` (stereo unspecified): the cytotoxicity at 10 µM was -79.5%.

For the compound `COc1ccc(NC2CCCN(Cc3cnc(N(C)C)s3)C2)cc1OC` (stereo unspecified), the cytotoxicity at 10 µM stood at 3.46%.

For `Cc1cc(CSCc2ccccn2)on1`, the cytotoxicity at 10 µM came to 7.69%.

`CN(Cc1cccs1)C(=O)c1ccc(=O)n(C)c1`: the cytotoxicity at 10 µM was -13.2%.

As for `CC(C)(C)OC(=O)NCC1CCN(C(=O)c2ccccc2O)C1` (stereo unspecified), the cytotoxicity at 10 µM was -3.73%.

Take `NC(=O)C1CCN(C(=O)NCc2ccccc2-n2cccn2)C1` (stereo unspecified): the cytotoxicity at 10 µM was -18.4%.

With `CCOCC1CN(Cc2ccc(F)cc2)Cc2nn(CC3CC3)cc21` (stereo unspecified), the cytotoxicity at 10 µM is 7.43%.

On to `Cc1oc(-c2ccccc2)nc1CN1CCC(c2ccnn2C)CC1`, for which the cytotoxicity at 10 µM is 15.6%.

With `CCn1c(C2CCCN(Cc3ccnc4ccccc34)C2)nn(C)c1=O` (stereo unspecified), the cytotoxicity at 10 µM is -5.92%.

Take `CSC(C)C(=O)N(C)C1CCN(c2ccc(Cl)cc2)CC1` (stereo unspecified): the cytotoxicity at 10 µM was found to be 0.204%.

As to `CC(=O)N(Cc1noc(C)n1)C1CCN(CC2(O)CCCCC2)C1` (stereo unspecified), the cytotoxicity at 10 µM was found to be 5.69%.

Take `Cc1nc(-c2ccccc2)sc1C(=O)N(C1CC1)C1CC(=O)NC1=O` (stereo unspecified): the cytotoxicity at 10 µM is 2.78%.

As for `CC(=O)NC1CCCN(C(=O)NCc2cc[nH]n2)C1` (stereo unspecified), the cytotoxicity at 10 µM was -11.5%.

With `Cc1ccc(N2CCC(c3nccn3Cc3cscn3)CC2)nn1`, the cytotoxicity at 10 µM was -12.8%.

In the case of `CCCc1cc(C(=O)N(C)Cc2cnc3ccccc3n2)n(C)n1`, the cytotoxicity at 10 µM is -19.3%.

As for `CC(=O)N1C[C@H]2C3(CCN(S(C)(=O)=O)CC3)CC[C@@]2(C(=O)N(C)C)C1`, the cytotoxicity at 10 µM is -1.16%.

`COc1cccc(C2=CCN(CCN3CCCC3=O)CC2)c1`: the cytotoxicity at 10 µM is -10.6%.

In the case of `CC(C)Oc1ncccc1CNC(=O)NC(C)c1cccs1` (stereo unspecified), the cytotoxicity at 10 µM was -2.3%.

`Cc1nc(CN)cc(NCc2ccccc2-n2cncn2)n1`: the cytotoxicity at 10 µM amounted to 1.88%.

For `CC(=O)N1CCO[C@@H]2CN(C(=O)c3ccccc3)CC[C@@H]2C1`, the cytotoxicity at 10 µM was 5.29%.

Consider `CC(C)C(=O)NCC(=O)N1CCC2(CC1)c1ccccc1[C@@H](N)[C@@H]2O`, for which the cytotoxicity at 10 µM came to 0.174%.

Turning to `CC(NC(=O)NCC1(c2ccc(F)cc2)CCCC1)c1nncn1C` (stereo unspecified), the cytotoxicity at 10 µM is -6.27%.

Regarding `Cc1nnsc1C(=O)NCc1cccnc1N1CCc2ccccc2C1`, the cytotoxicity at 10 µM turned out to be 10.8%.

In the case of `Cc1n[nH]c(C)c1C1CCCN1C(=O)c1cc(Br)c[nH]1` (stereo unspecified), the cytotoxicity at 10 µM was -4.08%.

In the case of `COCc1ncc(CN2CCC(Oc3ccc(OC)cc3)CC2)cn1`, the cytotoxicity at 10 µM is -5.72%.

With `Cc1cc(CN2CCN(C(=O)NC(C)c3cccnc3)CC2)on1` (stereo unspecified), the cytotoxicity at 10 µM was -7.93%.

With `N[C@H]1CN(C(=O)CCCc2ccc(F)cc2)C[C@@H]1C1CC1`, the cytotoxicity at 10 µM is -2.45%.

`Cc1cccc(CN2CCC3(CCCN(CC(=O)N(C)C)C3)C2)n1` (stereo unspecified): the cytotoxicity at 10 µM was -101%.

Turning to `O=C(NCC(=O)N1CCCC1Cc1cccc(F)c1)c1ccccn1` (stereo unspecified), the cytotoxicity at 10 µM was -8.51%.

On to `CN(Cc1ccco1)Cc1ccccc1CNC(=O)c1cnc[nH]1`, for which the cytotoxicity at 10 µM is 2.6%.

For `Cn1ccc(C(=O)NCc2ccccc2CN2CCCC2)cc1=O`, the cytotoxicity at 10 µM was -17.1%.

For `Cc1nc(C)n(CC2CCCN2CC(=O)NCCc2ccccc2)n1` (stereo unspecified), the cytotoxicity at 10 µM is -16.5%.

In the case of `CC1=Nc2c(c(=O)[nH]n2C2CCOCC2)C(c2cccc(Br)c2)S1` (stereo unspecified), the cytotoxicity at 10 µM came out at 5.91%.

With `O=C1CC(c2ccco2)c2sc(C(=O)O)c(-c3ccccc3)c2N1` (stereo unspecified), the cytotoxicity at 10 µM was 19.1%.

Consider `Cc1ccc(CN2C[C@@H](C(=O)Nc3cccnc3)C[C@H]3OCC[C@H]32)o1`, for which the cytotoxicity at 10 µM worked out at 3.82%.

In the case of `CNC(=O)CN1CCC(NC(=O)Cn2cc(C)c3ccccc32)CC1`, the cytotoxicity at 10 µM was -4.65%.

Turning to `O=C1[C@H]2CN(S(=O)(=O)c3ccccc3)C[C@H]2CN1Cc1cccnc1`, the cytotoxicity at 10 µM is -0.0837%.

With `O[C@H]1[C@H](NCCSc2ccccn2)c2ccccc2C12CCNCC2`, the cytotoxicity at 10 µM was -13.4%.

`Cc1cc(C)cc(C(=O)Nc2ccc(CC3CC(=O)NC3=O)cc2)c1` (stereo unspecified): the cytotoxicity at 10 µM was -3%.

As for `COCCOCC(=O)NCc1ccc(N(C)C)nc1`, the cytotoxicity at 10 µM stood at 8.87%.

Turning to `CC(C)c1ncc(CNC2(c3ccc(Cl)cc3)CC2)cn1`, the cytotoxicity at 10 µM is -32.3%.

On to `O=S(=O)(C1CC1)N1Cc2nccn2CC(Cn2cncn2)C1` (stereo unspecified), for which the cytotoxicity at 10 µM was found to be 1.02%.

As to `Cc1noc(Cl)c1CCC(=O)N1CCN(c2ncccn2)CC1`, the cytotoxicity at 10 µM is -2.01%.

In the case of `CN1C(=O)C[C@@H]2[C@@H]1CCN2S(=O)(=O)Cc1ccccc1`, the cytotoxicity at 10 µM is -5.76%.

As to `CCOc1ccc2nc(CN3CCOC(CN)C3)ccc2c1` (stereo unspecified), the cytotoxicity at 10 µM was -3.54%.

Turning to `N#Cc1ncn(CC(=O)Cc2c(F)cccc2Cl)n1`, the cytotoxicity at 10 µM is -1.45%.

As for `C[S+]([O-])c1nncn1CC(=O)c1ccc2c(c1)CCC2` (stereo unspecified), the cytotoxicity at 10 µM is -1.88%.

For the compound `Cc1ccc2cccc(Oc3nc(C)c(C(=O)O)s3)c2n1`, the cytotoxicity at 10 µM is 6.39%.
